# Measurements from publication PMC4174992 (The Journal of Physical Chemistry. B, 2014).
# Like-named read-outs stand apart in the source and are kept apart here.
# Columns and labels:
# [1] = cited from earlier work
# [2] = Ion-mobility mass spectrometry; format: physicochemical; settings: IM-MS, 200 μM in water
# Atomic force microscopy = format: physicochemical
# Outline: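 Samples were N-acetyl/C-amide peptides at 200 μM in water, with no buffer, to slow aggregation and limit charge screening. Peptide stocks were made in filtered deionized water, flash-frozen and kept at −80 °C. AFM height images were taken at 1 Hz with 512 × 512 points, fibrils masked and first-order flattened. Each fibril or granular-aggregate height and length is the mean of 20 measurements.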
# [3] = tested on: embryonic rat hippocampal neurons; settings: Busciglio and co-workers; cited from earlier work
substance,measurement,setting,value
YVVFL,aggregation strength (class 6 steric zipper),[1]; PDB 4OLR / 4ONK,weakly aggregating
"Ac-Aβ(25–35)-NH2: amphipathic amyloid-β fragment containing the hydrophobic hexapeptide GAIIGL (Ac-GSNKGAIIGLM-NH2; UniProt P05067 696-706, looked up, fragment)",largest oligomers observed,[2]; heteroligomers from 1:1 mixture,hexamers and nonamers
same,onset of cross-section deviation from isotropic oligomer model,[2]; indicates extended oligomers,starting at the trimer stage
same,aggregates observed by AFM (1 week),"Atomic force microscopy; 1 week incubated, 200 μM in water, mixture at 1:1",abundant fibrillar aggregates
same,time to fibrillar aggregates,"Atomic force microscopy; fresh peptide, in water",within an hour
Aβ(1–40): full length Aβ isoform,result compared with Aβ(25–35) effect on neurons,[3],similar
NFLVHSS,aggregation strength (class 6 steric zipper),[1]; PDB ID 3FTH,weakly aggregating
YVVFV,aggregation strength (class 6 steric zipper),[1]; PDB 4OLR / 4ONK,weakly aggregating
